In brackets after ≈: the same amount, converted by molar mass.
Experiments:
Staphylococcus aureus [1] = assay: Antibacterial activity against Staphylococcus aureus ATCC 700699 isolate with gyrA Ser84Leu, Glu409Lys and grlA Ser80Phe mutant after 24 hrs by broth microdilution method; assay type: functional; details: ATCC 700699, 24 h
Staphylococcus aureus [2] = assay: Antibacterial activity against Staphylococcus aureus ACH-0210 isolate with gyrA Ser84Leu and grlA Ser80Phe mutant after 24 hrs by broth microdilution method; assay type: functional
Staphylococcus aureus [3] = assay: Antibacterial activity against Staphylococcus aureus ACH-0206 isolate with gyrA Ser84Leu mutant after 24 hrs by broth microdilution method; assay type: functional
Method in brief: (§1)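 Broth microdilution per CLSI guidelines. MIC taken as the lowest concentration preventing visible growth at 24 h. Each MIC determined at least twice.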

Staphylococcus aureus [4] = assay: Antibacterial activity against Staphylococcus aureus ACH-0216 isolate with grlA Ser80Phe mutant after 24 hrs by broth microdilution method; assay type: functional; method in brief: as §1
Staphylococcus aureus [5] = assay: (§2) Antibacterial activity against Staphylococcus aureus ACH-0129 isolate with gyrA Ser84Leu, Glu88Val and grlA Ser80Phe, Ala116Val mutant after 24 hrs by broth microdilution method; assay type: functional
Staphylococcus aureus [6] = assay: as §2; assay type: functional; remark: listed apart in the source
Staphylococcus aureus [7] = assay: Antibacterial activity against Staphylococcus aureus ACH-0192 isolate with gyrA Ser84Leu and grlA Ser80Phe, Ala116Val mutant after 24 hrs by broth microdilution method; assay type: functional
Staphylococcus aureus [8] = assay: Antibacterial activity against Staphylococcus aureus ACH-0204 isolate with gyrA Ser84Leu mutant after 24 hrs by broth microdilution method; assay type: functional; method in brief: as §1
Staphylococcus aureus [9] = assay: Antibacterial activity against Staphylococcus aureus ACH-0231 isolate with gyrA Ser84Leu, Glu88Lys and grlA Ser80Tyr, Glu84Gly mutant after 24 hrs by broth microdilution method; assay type: functional
Staphylococcus aureus [10] = assay: Antibacterial activity against Staphylococcus aureus ACH-0218 isolate with grlA Glu84Lys mutant after 24 hrs by broth microdilution method; assay type: functional; method in brief: as §1
Staphylococcus aureus [11] = assay: Antibacterial activity against Staphylococcus aureus ACH-0186 isolate with gyrA Ser84Leu and grlA Ser80Phe, Ala116Val mutant after 24 hrs by broth microdilution method; assay type: functional
Staphylococcus aureus [12] = assay: Antibacterial activity against Staphylococcus aureus ATCC 33591 isolate after 24 hrs by broth microdilution method; assay type: functional; details: ATCC 33591, 24 h; method in brief: as §1
Staphylococcus aureus [13] = assay: Antibacterial activity against Staphylococcus aureus NY2746 isolate with gyrA Ser84Leu and grlA Ser80Phe mutant after 24 hrs by broth microdilution method; assay type: functional
Staphylococcus aureus [14] = assay: Antibacterial activity against Staphylococcus aureus BSA678 isolate with gyrA Ser84Leu, Ser85Pro and grlA Ser80Phe, Glu84Lys mutant after 24 hrs by broth microdilution method
Staphylococcus aureus [15] = assay: Antibacterial activity against Staphylococcus aureus ACH-0201 isolate with gyrA Ser84Leu, Glu88Val and grlA Ser80Phe, Ala116Val mutant after 24 hrs by broth microdilution method; assay type: functional
Staphylococcus aureus [16] = assay: Antibacterial activity against Staphylococcus aureus BSA643 isolate with gyrA Ser84Leu and grlA Ser80Tyr, Glu84Gly mutant after 24 hrs by broth microdilution method; assay type: functional
Staphylococcus aureus [17] = assay: Antibacterial activity against Staphylococcus aureus ACH-0126 isolate with gyrA Ser84Leu and grlA Ser80Phe mutant after 24 hrs by broth microdilution method; assay type: functional
Staphylococcus aureus [18] = assay: Antibacterial activity against Staphylococcus aureus ATCC 29213 after 24 hrs by broth microdilution method; assay type: functional; details: ATCC 29213, 24 h; method in brief: as §1
Staphylococcus aureus [19] = assay: Antibacterial activity against Staphylococcus aureus ACH-0203 isolate with gyrA Ser84Leu and grlA Ser80Phe, Ala116Val mutant after 24 hrs by broth microdilution method; assay type: functional; method in brief: as §1
Staphylococcus aureus [20] = assay: Antibacterial activity against Staphylococcus aureus ACH-0141 isolate with gyrA Ser84Leu, Glu88Val and grlA Ser80Phe, Ala116Val mutant after 24 hrs by broth microdilution method; assay type: functional
Staphylococcus aureus [21] = assay: Antibacterial activity against Staphylococcus aureus ACH-0221 isolate with gyrA Ser84Leu mutant after 24 hrs by broth microdilution method; assay type: functional; method in brief: as §1
Staphylococcus aureus [22] = assay: Antibacterial activity against Staphylococcus aureus ACH-0231 isolate with gyrA Ser84Leu, Glu88Lys and grlA Ser80Tyr, Glu84Gly mutant assessed as doubling time of bacterial growth at 1 ug/ml; assay type: functional
Method in brief: (§3)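 Overnight cultures in MH or Mueller-Hinton II medium at 37°C with aeration were diluted to OD625 of about 0.05. Turbidity was read every 30 min over the first 7 h. Doubling time was estimated from log OD625 versus time growth curves.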

Staphylococcus aureus [23] = assay: Antibacterial activity against Staphylococcus aureus ACH-0203 isolate with gyrA Ser84Leu and grlA Ser80Phe, Ala116Val mutant assessed as doubling time of bacterial growth at 1 ug/ml; assay type: functional; method in brief: as §3
Staphylococcus aureus [24] = assay: Antibacterial activity against Staphylococcus aureus ACH-0126 isolate with gyrA Ser84Leu and grlA Ser80Phe mutant assessed as doubling time of bacterial growth at 1 ug/ml; assay type: functional; method in brief: as §3
Staphylococcus aureus [25] = assay: Antibacterial activity against Staphylococcus aureus ACH-0130 isolate with gyrA Ser84Leu, Glu88Val and grlA Ser80Phe, Ala116Val mutant assessed as doubling time of bacterial growth at 1 ug/ml; assay type: functional; method in brief: as §3
Staphylococcus aureus [26] = assay: Antibacterial activity against Staphylococcus aureus BSA643 isolate with gyrA Ser84Leu and grlA Ser80Tyr, Glu84Gly mutant assessed as doubling time of bacterial growth at 1 ug/ml; assay type: functional; method in brief: as §3
Staphylococcus aureus [27] = assay: Antibacterial activity against Staphylococcus aureus BSA678 isolate with gyrA Ser84Leu, Ser85Pro and grlA Ser80Phe, Glu84Lys mutant assessed as doubling time of bacterial growth at 1 ug/ml
Staphylococcus aureus [28] = assay: Antibacterial activity against Staphylococcus aureus ACH-0141 isolate with gyrA Ser84Leu, Glu88Val and grlA Ser80Phe, Ala116Val mutant assessed as doubling time of bacterial growth at 1 ug/ml; assay type: functional; method in brief: as §3
Staphylococcus aureus [29] = assay: Antibacterial activity against Staphylococcus aureus NY2746 isolate with gyrA Ser84Leu and grlA Ser80Phe mutant assessed as doubling time of bacterial growth at 1 ug/ml; assay type: functional; method in brief: as §3
Staphylococcus aureus [30] = assay: Antibacterial activity against Staphylococcus aureus ACH-0186 isolate with gyrA Ser84Leu and grlA Ser80Phe mutant assessed as doubling time of bacterial growth at 1 ug/ml; assay type: functional; method in brief: as §3
Staphylococcus aureus [31] = assay: Antibacterial activity against Staphylococcus aureus ATCC 29213 assessed as doubling time of bacterial growth at 1 ug/ml; assay type: functional; method in brief: as §3
Staphylococcus aureus [32] = assay: Antibacterial activity against Staphylococcus aureus ACH-0129 isolate with gyrA Ser84Leu, Glu88Val and grlA Ser80Phe, Ala116Val mutant assessed as doubling time of bacterial growth at 1 ug/ml; assay type: functional; method in brief: as §3
[33] = Inhibition of Staphylococcus aureus […] topoisomerase 4 grlA S80F mutant decatenation activity assessed as unlinking of DNA microcircles from kinetoplast DNA
Method in brief: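 Recombinant S. aureus GrlA (Ser80Phe) and GrlB were mixed 1:1 molar on ice for 10 min. kDNA (0.1 μg) with 2 U enzyme, 30 min at 37°C, in 1 mM ATP, 5 mM MgCl2, 250 mM K-glutamate, 50 mM Tris pH 7.5. Reactions stopped with EDTA, run on 1% agarose-TBE and ethidium-stained, minicircles quantitated. IC50 by nonlinear regression.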

Staphylococcus aureus [34] = assay: Antibacterial activity against Staphylococcus aureus ATCC 700699 isolate with gyrA Ser84Leu, Glu409Lys and grlA Ser80Phe mutant assessed as doubling time of bacterial growth at 1 ug/ml; assay type: functional; method in brief: as §3
Staphylococcus aureus [35] = assay: Antibacterial activity against Staphylococcus aureus ACH-0201 isolate with gyrA Ser84Leu, Glu88Val and grlA Ser80Phe, Ala116Val mutant assessed as doubling time of bacterial growth at 1 ug/ml; assay type: functional; method in brief: as §3
DNA gyrase subunit A = DNA gyrase subunit A (Staphylococcus aureus, UniProt P20831, S84L); assay: Inhibition of Staphylococcus aureus DNA gyrase gyrA S84L mutant supercoiling activity assessed as effect on conversion of relaxed pBR322 DNA to supercoiled form
[36] = Inhibition of Staphylococcus aureus wild-type topoisomerase 4 decatenation activity assessed as unlinking of DNA microcircles from kinetoplast DNA
Method in brief: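 S. aureus topo IV reconstituted from His-purified recombinant GrlA and GrlB (E. coli BL21(DE3)pLysS expression), mixed 1:1 molar on ice 10 min. 0.1 μg catenated kDNA with 2 U enzyme, 30 min at 37°C in 1 mM ATP, 5 mM DTT, 5 mM MgCl2, 50 μg/ml BSA, 50 mM Tris-HCl pH 7.5, 250 mM potassium glutamate. Products on 1% agarose gel, ethidium-stained, quantitated; IC50 by nonlinear regression.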

Staphylococcus aureus [37] = assay: Antibacterial activity against Staphylococcus aureus ACH-0192 isolate with gyrA Ser84Leu and grlA Ser80Phe, Ala116Val mutant assessed as doubling time of bacterial growth at 1 ug/ml; assay type: functional; method in brief: as §3

Compound | MIC (Staphylococcus aureus [1]) [µg/mL] | MIC (Staphylococcus aureus [2]) [µg/mL] | MIC (Staphylococcus aureus [3]) [µg/mL] | MIC (Staphylococcus aureus [4]) [µg/mL] | MIC (Staphylococcus aureus [5]) [µg/mL] | MIC (Staphylococcus aureus [6]) [µg/mL] | MIC (Staphylococcus aureus [7]) [µg/mL] | MIC (Staphylococcus aureus [8]) [µg/mL] | MIC (Staphylococcus aureus [9]) [µg/mL] | MIC (Staphylococcus aureus [10]) [µg/mL] | MIC (Staphylococcus aureus [11]) [µg/mL] | MIC (Staphylococcus aureus [12]) [µg/mL] | MIC (Staphylococcus aureus [13]) [µg/mL] | MIC (Staphylococcus aureus [14]) [µg/mL] | MIC (Staphylococcus aureus [15]) [µg/mL] | MIC (Staphylococcus aureus [16]) [µg/mL] | MIC (Staphylococcus aureus [17]) [µg/mL] | MIC (Staphylococcus aureus [18]) [µg/mL] | MIC (Staphylococcus aureus [19]) [µg/mL] | MIC (Staphylococcus aureus [20]) [µg/mL] | further results
Cc1cc(-c2cc3c(cc2F)c(=O)c2c(=O)[nH]sc2n3C2CC2)ccn1 | 0.25 (≈ 0.68 µM) | 0.5 (≈ 1.36 µM) | 0.03 (≈ 0.0817 µM) | 0.016 (≈ 0.0435 µM) | 4 (≈ 10.9 µM) | 4 (≈ 10.9 µM) | 2 (≈ 5.44 µM) | 0.03 (≈ 0.0817 µM) | 16 (≈ 43.5 µM) | 0.08 (≈ 0.218 µM) | 0.5 (≈ 1.36 µM) | 0.004 (≈ 0.0109 µM) | 0.5 (≈ 1.36 µM) | 4 (≈ 10.9 µM) | 8 (≈ 21.8 µM) | 0.25 (≈ 0.68 µM) | 0.5 (≈ 1.36 µM) | 0.008 (≈ 0.0218 µM) | 2 (≈ 5.44 µM) | 16 (≈ 43.5 µM) | MIC (Staphylococcus aureus [21]): 0.03 µg/mL (≈ 0.0817 µM)
COc1c(-c2ccnc(C)c2)c(F)cc2c(=O)c3c(=O)[nH]sc3n(C3CC3)c12 | 0.25 (≈ 0.629 µM) | 0.125 (≈ 0.315 µM) | 0.015 (≈ 0.0377 µM) | 0.008 (≈ 0.0201 µM) | 0.5 (≈ 1.26 µM) | 0.5 (≈ 1.26 µM) | 0.5 (≈ 1.26 µM) | 0.016 (≈ 0.0403 µM) | 2 (≈ 5.03 µM) | 0.008 (≈ 0.0201 µM) | 0.5 (≈ 1.26 µM) | 0.004 (≈ 0.0101 µM) | 0.25 (≈ 0.629 µM) | 0.5 (≈ 1.26 µM) | 2 (≈ 5.03 µM) | 0.125 (≈ 0.315 µM) | 0.125 (≈ 0.315 µM) | 0.004 (≈ 0.0101 µM) | 1 (≈ 2.52 µM) | 2 (≈ 5.03 µM) | Time (Staphylococcus aureus [22]): 35 min; Time (Staphylococcus aureus [23]): 338 min; Time (Staphylococcus aureus [24]): 34 min; Time (Staphylococcus aureus [25]): 52 min; Time (Staphylococcus aureus [26]): 38 min; Time (Staphylococcus aureus [27]): 42 min; Time (Staphylococcus aureus [28]): 340 min; Time (Staphylococcus aureus [29]): 33 min; Time (Staphylococcus aureus [30]): 34 min; Time (Staphylococcus aureus [31]): 30 min; Time (Staphylococcus aureus [32]): 40 min; IC50 [33]: 15.8 µM; Time (Staphylococcus aureus [34]): 39 min; Time (Staphylococcus aureus [35]): 180 min; IC50 (DNA gyrase subunit A): 52.3 µM; IC50 [36]: 1 µM; MIC (Staphylococcus aureus [21]): 0.03 µg/mL (≈ 0.0755 µM); Time (Staphylococcus aureus [37]): 121 min
COc1c(-c2cc(C)nc(C)c2)c(F)cc2c(=O)c3c(=O)[nH]sc3n(C3CC3)c12 | 0.125 (≈ 0.304 µM) | 0.125 (≈ 0.304 µM) | 0.015 (≈ 0.0365 µM) | 0.008 (≈ 0.0194 µM) | 0.5 (≈ 1.22 µM) | 0.5 (≈ 1.22 µM) | 1 (≈ 2.43 µM) | 0.016 (≈ 0.0389 µM) | 1 (≈ 2.43 µM) | 0.004 (≈ 0.00972 µM) | 0.25 (≈ 0.608 µM) | 0.004 (≈ 0.00972 µM) | 0.25 (≈ 0.608 µM) | 0.5 (≈ 1.22 µM) | 1 (≈ 2.43 µM) | 0.125 (≈ 0.304 µM) | 0.125 (≈ 0.304 µM) | 0.004 (≈ 0.00972 µM) | 1 (≈ 2.43 µM) | 2 (≈ 4.86 µM) | IC50 [33]: 9.3 µM; IC50 (DNA gyrase subunit A): 21.5 µM; IC50 [36]: 0.8 µM; MIC (Staphylococcus aureus [21]): 0.03 µg/mL (≈ 0.0729 µM)
